The text below walks through data of ChEMBL document CHEMBL4152271, “Polypharmacological profile of 1,2-dihydro-2-oxo-pyridine-3-carboxamides in the endocannabinoid system” (Eur J Med Chem, 2018).

Active and inactive are the calls of the source. The calls are words filed in the database; no cut-off is given here.

T2 sequence (P34972 whole entry): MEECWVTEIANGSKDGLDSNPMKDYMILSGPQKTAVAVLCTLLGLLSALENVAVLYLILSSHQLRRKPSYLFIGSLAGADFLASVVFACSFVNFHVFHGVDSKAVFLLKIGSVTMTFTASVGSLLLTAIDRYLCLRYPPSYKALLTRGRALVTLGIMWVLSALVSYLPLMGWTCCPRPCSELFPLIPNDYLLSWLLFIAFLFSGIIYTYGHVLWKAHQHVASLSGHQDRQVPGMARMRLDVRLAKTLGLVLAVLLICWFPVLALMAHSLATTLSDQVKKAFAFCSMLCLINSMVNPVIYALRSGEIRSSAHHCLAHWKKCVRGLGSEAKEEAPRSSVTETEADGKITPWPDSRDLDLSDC

In the first assay the target is Cannabinoid receptor 1 (Homo sapiens, UniProt P21554). The assay can be described thus: Displacement of [3H]-CP55940 from human CB1 receptor expressed in CHO cell membranes after 90 mins.
Sequence of Cannabinoid receptor 1 (P21554 whole entry): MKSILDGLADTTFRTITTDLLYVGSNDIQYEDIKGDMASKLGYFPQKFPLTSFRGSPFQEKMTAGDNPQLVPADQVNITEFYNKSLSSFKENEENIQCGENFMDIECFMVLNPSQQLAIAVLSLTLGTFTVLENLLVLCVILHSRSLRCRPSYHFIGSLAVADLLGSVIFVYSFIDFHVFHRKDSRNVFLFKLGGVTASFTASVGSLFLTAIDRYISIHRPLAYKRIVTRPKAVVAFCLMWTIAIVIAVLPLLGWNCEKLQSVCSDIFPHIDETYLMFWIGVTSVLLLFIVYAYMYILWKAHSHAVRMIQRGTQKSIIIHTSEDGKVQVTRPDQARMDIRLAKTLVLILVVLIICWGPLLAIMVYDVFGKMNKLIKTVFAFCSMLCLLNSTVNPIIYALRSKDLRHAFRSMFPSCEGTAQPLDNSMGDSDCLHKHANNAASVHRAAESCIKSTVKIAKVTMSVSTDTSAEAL
The term Ki denotes a dissociation constant, usually derived from enzyme kinetics or from competition with a known ligand. A high value points to a looser hold on the target. Compound `Cc1c(Br)cn(Cc2ccc(F)cc2)c(=O)c1C(=O)NC1CCCCCC1` registered a Ki of 2.3 nM.
Regarding `COc1ccc(-c2cn(Cc3ccc(F)cc3)c(=O)c(C(=O)NC3CCCCCC3)c2C)cc1`, the affinity corresponds to a Ki of 30.7 nM.
`Cc1c(Br)cnc(OCc2ccc(F)cc2)c1C(=O)NC1CCCCCC1` came in with a Ki of 113 nM.

A further assay deals with T1, Monoacylglycerol lipase ABHD6 (Homo sapiens, UniProt Q9BV23).
T1 sequence (Q9BV23 whole entry): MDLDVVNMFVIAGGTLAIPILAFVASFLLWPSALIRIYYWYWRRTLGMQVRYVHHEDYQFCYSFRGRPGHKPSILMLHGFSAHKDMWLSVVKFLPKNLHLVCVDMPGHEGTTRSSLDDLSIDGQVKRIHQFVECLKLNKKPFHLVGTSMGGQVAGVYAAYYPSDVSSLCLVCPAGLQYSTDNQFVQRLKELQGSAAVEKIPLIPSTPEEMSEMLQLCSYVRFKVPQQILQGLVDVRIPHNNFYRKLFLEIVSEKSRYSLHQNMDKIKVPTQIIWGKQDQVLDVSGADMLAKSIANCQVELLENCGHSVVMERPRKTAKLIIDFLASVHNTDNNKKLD
The assay can be described thus: Inhibition of human ABHD6 expressed in HEK293 cells using 2-OG as substrate preincubated for 30 mins followed by substrate addition and measured after 5 mins by liquid scintillation spectroscopic method. The format is cell-based. In a few lines:
(§1)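 Homogenate (40 µg) of HEK293 cells stably transfected with hABHD6 or hABHD12, compound preincubated 30 min at 37 °C in […], 0.1% BSA, pH 7.6. DMSO vehicle; WWL70 10 µM or THL 20 µM as positive controls. 10 µM 2-OG added for 5 min at 37 °C, stopped with CHCl₃:MeOH. Aqueous phase counted; no-enzyme blanks and non-transfected HEK293 hydrolysis subtracted.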
One may read the IC50 as the concentration that inhibits the measured activity by half. Low values mean inhibition by little substance, high ones a need for much substance. Take `Cc1c(Br)cn(Cc2ccc(F)cc2)c(=O)c1C(=O)NC1CCCCCC1`: the IC50 is greater than 10000 nM.
`COc1ccc(-c2cn(Cc3ccc(F)cc3)c(=O)c(C(=O)NC3CCCCCC3)c2C)cc1` came in with an IC50 greater than 10000 nM.
In turn, `Cc1c(Br)cnc(OCc2ccc(F)cc2)c1C(=O)NC1CCCCCC1` registered an IC50 of 530 nM.

For a further assay, the target named is T2, Cannabinoid receptor 2 (Homo sapiens, UniProt P34972). In words: Agonist activity at human CB2 receptor expressed in CHO cell membranes after 90 mins by [35S]GTPgammaS binding assay relative to control. It counts as functional. In a few lines:
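Membranes (5 µg) of hCB2-expressing cells in 50 mM Tris-HCl, 3 mM MgCl₂, 0.2 mM EDTA, 100 mM NaCl, 0.5% fatty acid-free BSA, pH 7.4, with 10 µM GDP and 0.1 nM [³⁵S]GTPγS. Kept on ice, started by vehicle or compound, 90 min at 30 °C. Nonspecific binding with 10 µM GTPγS. Filtered on GF/B, radioactivity counted. At least three experiments in triplicate, mean ± SD.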
(GTPγS is a poorly hydrolysed GTP analogue; its binding reports G protein activation.)
Usually Emax stands for the size of the effect at its maximum, as opposed to the concentration needed. In turn, `Cc1c(Br)cn(Cc2ccc(F)cc2)c(=O)c1C(=O)NC1CCCCCC1` gave an Emax of 134%.
`COc1ccc(-c2cn(Cc3ccc(F)cc3)c(=O)c(C(=O)NC3CCCCCC3)c2C)cc1`: the Emax was determined as 99%.
As for `Cc1c(Br)cnc(OCc2ccc(F)cc2)c1C(=O)NC1CCCCCC1`, the Emax stood at 125%.

In another assay the target is T2, Cannabinoid receptor 2. In words: Displacement of [3H]-CP55940 from human CB2 receptor expressed in CHO cell membranes after 90 mins. The procedure, abridged:
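Membranes expressing hCB1 or hCB2 (stably transfected CHO) in 50 mM Tris-HCl, 2.5 mM EDTA, 5 mM MgCl₂, 0.5% fatty acid-free BSA, pH 7.4. Nonspecific binding with 10 µM […]. GF/B filtration, radioactivity counted, Ki derived. Mean ± SD, at least 3 experiments in triplicate.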
`Cc1c(Br)cn(Cc2ccc(F)cc2)c(=O)c1C(=O)NC1CCCCCC1`: the affinity corresponds to a Ki of 3.5 nM.
On the same count and under the same terms, under `COc1ccc(-c2cn(Cc3ccc(F)cc3)c(=O)c(C(=O)NC3CCCCCC3)c2C)cc1` stands 7.9 nM; under `Cc1c(Br)cnc(OCc2ccc(F)cc2)c1C(=O)NC1CCCCCC1`, 606 nM.

For the next assay, the species on record is Homo sapiens. The assay can be described thus: Selectivity ratio of Ki for human CB1 receptor to Ki for human CB2 receptor. In a few lines:
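Membranes expressing hCB1 or hCB2 (stably transfected CHO) in 50 mM Tris-HCl, 2.5 mM EDTA, 5 mM MgCl₂, 0.5% fatty acid-free BSA, pH 7.4. Incubated with compound and 0.5 nM [³H]CP55,940 for 90 min at 30 °C. Nonspecific binding with 10 µM […]. GF/B filtration, radioactivity counted, Ki derived. Mean ± SD, at least 3 experiments in triplicate.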
As to `Cc1c(Br)cn(Cc2ccc(F)cc2)c(=O)c1C(=O)NC1CCCCCC1`, the Ratio Ki worked out at 0.65.
Take `COc1ccc(-c2cn(Cc3ccc(F)cc3)c(=O)c(C(=O)NC3CCCCCC3)c2C)cc1`: the Ratio Ki lay within 2 to 54.
With `Cc1c(Br)cnc(OCc2ccc(F)cc2)c1C(=O)NC1CCCCCC1`, the Ratio Ki is 0.18.

For another assay, the system named is U-251. The assay can be described thus: Cytotoxicity against human U251MG cells assessed as decrease in cell viability at 0.6 to 40 uM after 48 hrs by MTT assay. The format is functional, cell-based. The procedure, abridged:
(§2)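 U251MG (EMEM, 10% FBS) or U937 (RPMI 1640, 10% FBS) cells plated at 4x10³/well for 24h, then exposed to compounds (0–40 µM) for 48 h at 37°C. MTT reduction, formazan read at 595 nm. Viability as % of untreated control. Five independent experiments in triplicate, mean ± SD, ANOVA with Bonferroni.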
(In general: Tetrazolium dyes change colour on reduction, which living cells bring about.)
As to `Cc1c(Br)cn(Cc2ccc(F)cc2)c(=O)c1C(=O)NC1CCCCCC1`, the outcome was inactive.
Same read-out and setting: the result for `COc1ccc(-c2cn(Cc3ccc(F)cc3)c(=O)c(C(=O)NC3CCCCCC3)c2C)cc1` reads “inactive”; that for `Cc1c(Br)cnc(OCc2ccc(F)cc2)c1C(=O)NC1CCCCCC1`, “inactive”.

For another assay, the system named is U-937. In words: Cytotoxicity against human U937 cells assessed as decrease in cell viability at 0.6 to 40 uM after 48 hrs by MTT assay. It counts as functional, cell-based. In a few lines:
as §2
As to `Cc1c(Br)cn(Cc2ccc(F)cc2)c(=O)c1C(=O)NC1CCCCCC1`, the outcome was Active.
Regarding `COc1ccc(-c2cn(Cc3ccc(F)cc3)c(=O)c(C(=O)NC3CCCCCC3)c2C)cc1`, the outcome was Active.
Consider `Cc1c(Br)cnc(OCc2ccc(F)cc2)c1C(=O)NC1CCCCCC1`, for which the outcome was Active.

Another assay deals with T3, Lysophosphatidylserine lipase ABHD12 (Homo sapiens, UniProt Q8N2K0).
T3 sequence (Q8N2K0 whole entry): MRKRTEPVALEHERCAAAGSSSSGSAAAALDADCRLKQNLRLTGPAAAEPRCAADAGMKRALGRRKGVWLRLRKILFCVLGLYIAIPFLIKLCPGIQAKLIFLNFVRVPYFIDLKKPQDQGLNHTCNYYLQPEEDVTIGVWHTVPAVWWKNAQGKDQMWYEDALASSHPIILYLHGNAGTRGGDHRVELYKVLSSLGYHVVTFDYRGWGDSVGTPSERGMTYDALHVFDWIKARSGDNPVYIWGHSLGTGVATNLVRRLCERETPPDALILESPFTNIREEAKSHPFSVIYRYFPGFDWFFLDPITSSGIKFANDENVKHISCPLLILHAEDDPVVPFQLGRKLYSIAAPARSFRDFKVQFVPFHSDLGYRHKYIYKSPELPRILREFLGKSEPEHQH
The assay can be described thus: Inhibition of human ABHD12 expressed in HEK293 cells using 2-OG as substrate preincubated for 30 mins followed by substrate addition and measured after 5 mins by liquid scintillation spectroscopic method. It counts as cell-based. The procedure, abridged: as §1
In turn, `Cc1c(Br)cn(Cc2ccc(F)cc2)c(=O)c1C(=O)NC1CCCCCC1` gave a half-inhibitory concentration (IC50) of 2100 nM.
For `COc1ccc(-c2cn(Cc3ccc(F)cc3)c(=O)c(C(=O)NC3CCCCCC3)c2C)cc1`, the half-maximal inhibitory concentration (IC50) was greater than 10000 nM.
`Cc1c(Br)cnc(OCc2ccc(F)cc2)c1C(=O)NC1CCCCCC1` yielded an IC50 greater than 10000 nM.

The target of the next assay is T4, Monoglyceride lipase (Homo sapiens, UniProt Q99685).
T4 sequence (Q99685 whole entry): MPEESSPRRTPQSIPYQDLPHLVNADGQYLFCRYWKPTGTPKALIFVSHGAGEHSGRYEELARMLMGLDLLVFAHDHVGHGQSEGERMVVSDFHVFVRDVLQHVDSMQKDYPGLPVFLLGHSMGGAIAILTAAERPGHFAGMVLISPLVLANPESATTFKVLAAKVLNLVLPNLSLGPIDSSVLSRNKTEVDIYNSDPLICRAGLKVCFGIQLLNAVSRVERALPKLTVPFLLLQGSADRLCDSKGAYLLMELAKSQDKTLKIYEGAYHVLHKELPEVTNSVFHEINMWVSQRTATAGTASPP
The assay can be described thus: Inhibition of MAGL in human U937 cells using 2-OG containing […] as substrate preincubated for 30 mins followed by substrate addition and measured after 15 mins by liquid scintillation spectroscopic method. It counts as cell-based. The procedure, abridged:
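U937 cell homogenate (100 µg) in 10 mM Tris-HCl, 1 mM EDTA, pH 8, 0.1% fatty acid-free BSA. Compound at 10 µM screening concentration, 30 min at 37 °C. FAAH: 100 nM AEA with 1 nM [³H]AEA tracer. MAGL: 1 µM 2-OG with 1 nM tritiated tracer. Both 15 min at 37 °C, stopped with CHCl₃:MeOH (1:1), aqueous phase counted.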
For `Cc1c(Br)cn(Cc2ccc(F)cc2)c(=O)c1C(=O)NC1CCCCCC1`, the IC50 is greater than 10000 nM.
For the compound `COc1ccc(-c2cn(Cc3ccc(F)cc3)c(=O)c(C(=O)NC3CCCCCC3)c2C)cc1`, the IC50 was greater than 10000 nM.
Compound `Cc1c(Br)cnc(OCc2ccc(F)cc2)c1C(=O)NC1CCCCCC1` gave an IC50 greater than 10000 nM.

The next assay relates to U-937. In words: Inhibition of [ethanolamine-1-3H]AEA/unlabeled AEA uptake in human U937 cells preincubated for 15 mins followed by [ethanolamine-1-3H]AEA/unlabeled AEA addition and measured after 15 mins by scintillation counting method. It counts as functional, cell-based. In a few lines:
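Intact U937 cells (0.5x10⁶ per sample) in RPMI, preincubated with compound for 15 min at 37 °C. Then 1 nM [ethanolamine-1-³H]AEA plus unlabeled AEA (final 100 nM) added for 15 min. Stopped by rapid filtration and ice-cold PBS/1% BSA washes, radioactivity counted. At least three experiments in triplicate, mean ± SD.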
`Cc1c(Br)cn(Cc2ccc(F)cc2)c(=O)c1C(=O)NC1CCCCCC1` showed an IC50 of 930 nM.
Compound `COc1ccc(-c2cn(Cc3ccc(F)cc3)c(=O)c(C(=O)NC3CCCCCC3)c2C)cc1` gave an IC50 of 280 nM.
The compound `Cc1c(Br)cnc(OCc2ccc(F)cc2)c1C(=O)NC1CCCCCC1` returned an IC50 of 620 nM.
